The text below walks through data of ChEMBL document CHEMBL3286347, “Evaluation of anti-inflammatory activity of prenylated substances isolated from Morus alba and Morus nigra” (J Nat Prod, 2014).

Activity calls are given as the source filed them. The rule behind the calls is not given here.

The test system of assay [1] is THP-1. As to the kind of experiment: Cytotoxicity against human THP1 cells after 24 hrs by WST1 assay. It counts as cell-based. As to conditions: THP-1, 24 h. The method, boiled down:
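THP-1 monocyte suspension (5 × 10^5 cells/mL) exposed to compounds in DMSO, 30 down to 0.37 μM, DMSO 0.1% final; 24 h at 37 °C, 5% CO2; viability by WST-1 reagent; IC50 calculated from viability curves; triplicate, arithmetic mean ± SE.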
On the technique in general: Tetrazolium dyes change colour on reduction, which living cells bring about.

Assay [2] relates to THP-1. The assay is described as follows: Antiinflammatory activity in human THP1 cells assessed as inhibition of TNFalpha secretion at 1 uM treated 1 hr before LPS challenge measured after 24 hrs by ELISA. It counts as functional, cell-based. The method, boiled down:
(§1)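 THP-1 monocytes (RPMI 1640, 10% FBS, 37 °C, 5% CO2) differentiated to macrophages with PMA; pretreated 1 h with test agent at 1 μM in DMSO (0.1% final); LPS (E. coli 0111:B4) 1 μg/mL added, medium collected after 24 h and stored at −80 °C; secreted cytokine quantified by ELISA; vehicle and non-LPS controls; three independent experiments, mean ± SE.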

In assay [3] the target is Transcription factor p65 (Homo sapiens) (UniProt Q04206). As to the kind of experiment: Inhibition of NFkappaB p65 nuclear translocation in LPS-induced human THP1 cells at 1 uM treated 1 hr before LPS challenge measured after 3 hrs using propidium iodide staining by fluorescence microscopic analysis. It counts as cell-based. As to conditions: THP-1. The method, boiled down:
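PMA-differentiated THP-1 macrophages in serum-free RPMI (5 × 10^5 cells/mL) pretreated 1 h at 1 μM, then LPS 1 μg/mL final for 3 h; acetone-fixed, BSA-blocked, rabbit anti-p65 overnight at 4 °C, FITC anti-rabbit IgG 1 h, nuclei counterstained with propidium iodide 0.5 μg/mL; p65/nuclear colocalization viewed by fluorescence microscopy; three independent experiments.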

Assay [4] deals with THP-1. As to the kind of experiment: Antiinflammatory activity in human THP1 cells assessed as inhibition of IL-1beta secretion at 1 uM treated 1 hr before LPS challenge measured after 24 hrs by ELISA. Format: functional, cell-based. The method, boiled down: as §1
For a further assay, the system named is A2780. The assay is described as follows: Cytotoxicity against human A2780 cells. It counts as cell-based.
Assay [5] has as its system THP-1. The assay is described as follows: Ratio of prednisone to compound for antiinflammatory activity in human THP1 cells assessed as inhibition of TNFalpha secretion at 1 uM treated 1 hr before LPS challenge measured after 24 hrs by ELISA. It counts as functional. Background: ELISA stands for enzyme-linked immunosorbent assay.

Chain of Transcription factor p65 (Homo sapiens) (Q04206 whole entry): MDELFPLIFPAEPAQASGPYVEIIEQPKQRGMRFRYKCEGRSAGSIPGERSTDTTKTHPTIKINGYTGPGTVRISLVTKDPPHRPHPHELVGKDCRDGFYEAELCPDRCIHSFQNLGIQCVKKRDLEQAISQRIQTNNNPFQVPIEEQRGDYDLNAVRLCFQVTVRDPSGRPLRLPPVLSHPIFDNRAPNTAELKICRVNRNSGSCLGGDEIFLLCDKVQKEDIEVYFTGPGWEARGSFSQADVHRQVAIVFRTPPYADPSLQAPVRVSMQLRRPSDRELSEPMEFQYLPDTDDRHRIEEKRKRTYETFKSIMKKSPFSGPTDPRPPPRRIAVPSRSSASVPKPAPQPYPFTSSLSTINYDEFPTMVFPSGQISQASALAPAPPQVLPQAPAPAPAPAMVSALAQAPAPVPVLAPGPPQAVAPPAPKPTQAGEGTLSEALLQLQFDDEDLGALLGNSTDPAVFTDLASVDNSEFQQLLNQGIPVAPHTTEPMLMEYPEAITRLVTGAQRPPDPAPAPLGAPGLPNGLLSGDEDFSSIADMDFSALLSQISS

As for `CC1(C)C=Cc2c(O)ccc([C@@H]3CC(=O)c4c(O)cc(O)cc4O3)c2O1`, in the assay on THP-1 [1], the concentration for half-maximal inhibition (IC50) is greater than 10 µM. The inhibition result (in the assay with THP-1 [2]; in assay [3]; with THP-1 [4]) was “Active” each time.

For `CC1=C[C@@H]2c3c(O)cc(C=O)cc3OC3(c4ccc(O)c5c4OC(C)(C)C=C5)Oc4cc(O)ccc4[C@@H](C1)[C@H]23` (some centres undefined), inhibition with THP-1 [1] was half-maximal at 4.7 µM (IC50).

In the case of `CC(C)=CCc1c(O)ccc(C(=O)[C@@H]2[C@@H](c3ccc(O)cc3O)CC(C)=C[C@H]2c2c(O)cc3c(c2O)C(=O)[C@@H]2Oc4cc(O)ccc4[C@]2(CC=C(C)C)O3)c1O`, the IC50 in the assay with THP-1 [1] is 4 µM.

In the assay on A2780, `CC(C)=CCc1c(O)ccc([C@@]23Oc4cc(O)ccc4[C@@H]4CC(C)=C[C@@H](c5c(O)cc(-c6cc7ccc(O)cc7o6)cc5O2)[C@H]43)c1O` returned an IC50 of 1.2 µM.

Regarding `CC(C)=CCc1c(-c2ccc(O)cc2O)oc2cc3c(c(O)c2c1=O)C=CC(C)(C)O3` [CUDRAFLAVONE B], the IC50 with THP-1 [1] is greater than 10 µM. The inhibition result (in the assay with THP-1 [2]; in assay [3]) was “Active” throughout. Besides, in the assay with THP-1 [4], the inhibition entry was “inactive”.

Turning to `CC(C)=CCc1c(-c2ccc(O)cc2O)oc2c(CC=C(C)C)c(O)cc(O)c2c1=O` [KUWANON C], the half-inhibitory concentration (IC50) with THP-1 [1] came to 1.7 µM. The inhibition result in the assay on THP-1 [2] and in the assay on THP-1 [4] was “Active” throughout.

For `CC(C)=CCC/C(C)=C/Cc1cc(C2CC(=O)c3c(O)cc(O)cc3O2)c(O)cc1O` (centres undefined) [KUWANON E], in the assay on THP-1 [1], the IC50 amounted to 4 µM. Further, the inhibition result in the assay with THP-1 [2] and with THP-1 [4] was “Active” in each case.

Molecule `CC(C)=CCc1c(O)cc(-c2cc3ccc(O)cc3o2)cc1O` [MORACIN C] returned a concentration for half-maximal inhibition (IC50) with THP-1 [1] of 3.2 µM. Besides, in the assay on THP-1 [4], the inhibition entry is “inactive”.

Regarding `CC(C)(O)CCc1c(-c2ccc(O)cc2O)oc2c3c(cc(O)c2c1=O)OC(C)(C)C=C3` [MORUSINOL], the 50% inhibitory concentration (IC50) in the assay on THP-1 [1] stood at 4.3 µM. The inhibition result (in the assay on THP-1 [2]; in assay [3]; with THP-1 [4]) was “Active” throughout. For the same molecule, in the assay on THP-1 [5], the Ratio worked out at 2.

Turning to `C[C@@]12C=C(c3c(O)cc(-c4cc5ccc(O)cc5o4)cc3O)C[C@@H](C1)c1ccc(O)cc1O2` [MULBERROFURAN H], half-maximal inhibition with THP-1 [1] (IC50) required 3.2 µM. In assay [3], the inhibition entry was “Active”. Besides, the inhibition entry in the assay on THP-1 [4] was “inactive”.

The molecule `COc1c(O)cc2oc(-c3cc(O)cc(O)c3)cc2c1C/C=C(\C)CCC=C(C)C` [MULBERROFURAN Y] had an IC50 in the assay on THP-1 [1] of 4.8 µM. Besides, in the assay on THP-1 [4], the inhibition result was “Active”.

Usually IC50 stands for the point on the concentration scale where inhibition reaches its midpoint.
